Data taken from ChEMBL document CHEMBL4513216, “Probing the Open Global Health Chemical Diversity Library for Multistage-Active Starting Points for Next-Generation Antimalarials” (ACS Infect Dis, 2020).

Test: Toxicity liver stage against HepG2, at 10uM
Format: cell-based
Parameters: test concentration 10 uM, cell line HepG2-A16-CD81EGFP
Conditions: human, HepG2-A16-CD81EGFP cells; read-out: INHIBITION
In short: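 Uninfected HepG2-A16-CD81EGFP cells, 3 × 10^3 per well, 1536-well, plated on prespotted compound at 10 μM final, parasite-free screening media added to match infected plates; puromycin 10 μM positive, DMSO 0.5% negative; run in parallel with 48 h PbLuc assay at 37 °C, 5% CO2; viability by CellTiter-Glo luminescence, normalized to controls.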

Structure (SMILES)	cytotoxicity at 10 µM
O=C(NC[C@H]1C[C@@H]2CCN1C[C@@H]2CN1CCCCC1)Nc1ccsc1	-1.31%
C=C(C)Cn1c(=O)nc(N)c2c(-c3ccc(OC)cc3)csc21	-26%
CN(C)CC1CSCCCN1C(=O)c1ccc(-c2ccccc2)cc1 (centres undefined)	4.54%
Cc1nccc([C@H]2C[C@@H]3CCN(S(C)(=O)=O)C[C@H]3O2)n1	-0.522%
CC(C)NC(=O)c1ccc2c(c1)nc1n2CCN(Cc2ccccc2)C1	6.61%
Cc1ccccc1C(=O)N1C[C@@H](O)[C@H](N2CCOCC2)C1	9.3%
CNC(=O)c1cn2cc(-c3ccccc3Cl)n(CC3CC3)c(=O)c2n1	0.562%
Nc1ccncc1-n1cc(CCO)cn1	0.769%
COc1ccccc1N1CCN(CC[C@H](O)c2ccccc2)CC1=O	-0.081%
Fc1ccc(Cn2ncc3c2CN(c2noc(C4CC4)n2)C3)cc1	-2.76%
Cc1nc[nH]c1C(=O)N1CC[C@@H](NC(=O)c2ccccn2)[C@H](O)C1	4.61%
O=C1N(Cc2ccc(F)cc2)CCCC12CCN(C1CCSCC1)C2 (centres undefined)	1.77%
CCc1ncc2c(n1)CN(C(=O)CCCc1ccc(OC)cc1)C2	-7.32%
CN1CCc2[nH]cnc2C12CCN(Cc1ccc3nsnc3c1)CC2	5.05%
Cc1ccccc1-n1c(C)cc(=O)[nH]c1=O	-2.4%
CC(C)(C)c1cc2ncn(CCCN3CCCCC3CO)c(=O)c2s1 (centres undefined)	-5.39%
COc1cccc2c1OCC(CNC(=O)CSc1nc(N)n[nH]1)C2 (centres undefined)	0.712%
Cc1nc(C)n(C2CCCN(C(=O)CCOc3cccc(F)c3)C2)n1 (centres undefined)	-1.79%
CCN1N=C(C(=O)N2CCCC(c3nc(C)cs3)C2)CCC1=O (centres undefined)	-3.12%
CCn1cnnc1C1CCN(C(=O)c2cc(F)ccc2OC)CC1	-3.35%
CC(C)Oc1ccc(Cl)c(C(=O)N2CCN(CCO)CC2)n1	-3.82%
CCn1cc(CN2CCCN(C(=O)CCc3ccccc3)CC2)cn1	-7.9%

Structure (SMILES)	cytotoxicity at 10 µM
O=C(c1ccc2[nH]nnc2c1)N1CCC(Nc2cccnn2)CC1	-1.49%
O=C1COc2ccc(C(=O)NS(=O)(=O)c3cc(F)ccc3F)cc2N1	-4.92%
COc1ccccc1OCCC(=O)N1CCCC1Cn1cccn1 (centres undefined)	-5.19%
COc1ccc(C(=O)N(Cc2cnn(C)c2)C(C)C)cc1OC(F)F	-5.17%
CCOc1cc(C(=O)N2CCCC(c3noc(C)n3)C2)ccc1OC (centres undefined)	-3.33%
O=C1NCCN1C1CCCN(Cc2coc(-c3cccs3)n2)C1 (centres undefined)	-4.39%
Cc1ccc(-n2nnc(C(=O)NCC3(CO)CC3)c2C2CC2)cc1	-4.43%
Cc1cccc(NC(=O)C2CSCN2C(=O)c2cnccn2)c1C (centres undefined)	-0.691%
Cn1cnc2c1CCN(Cc1csc(C3CCCCC3)n1)C2	-3.36%
Cc1ccc(OCC(O)CN2CCC(Cn3cc(C)cn3)CC2)cc1 (centres undefined)	-3.17%
CC(OCc1ccccc1)C(=O)NCc1ccc(N(C)C)cc1 (centres undefined)	-12%
CCc1nnc2n1CCN(C(=O)c1cc3cc(F)ccc3[nH]1)C2	-9.52%
Cc1ccc(NC(=O)C2CSCN2C(=O)c2cnccn2)c(C)c1 (centres undefined)	-8.6%
CN1CCCC1CNC(=O)CCCOCc1ccccc1 (centres undefined)	-5.59%
COc1c(CNC(c2ccc(F)cc2)C(C)(C)C)c(C)nn1C (centres undefined)	0.0161%
CCN(Cc1ccc2c(c1)OCO2)C(=O)CCc1c(C)nc(C)[nH]c1=O	-4.61%
Cc1cc2n(n1)CC(CNCc1ccc(-n3cccn3)nc1)CN2 (centres undefined)	-10.5%
CCc1nc(CN2CCCN(C(=O)c3cn[nH]c3CC)CC2)cs1	-7.21%
O=C(CN(C1=NCCCC1)c1ccccc1)c1ccc2c(c1)OCCO2	8.9%
NCC1[C@H]2CN(CCc3ccccc3)C[C@@H]12 (some centres undefined)	5.22%
CN(C)CCOCC1CN(Cc2ccc(F)cc2)Cc2nnn(C)c21 (centres undefined)	4.59%
CC(C)(C)c1cc(CN2C[C@H]3CC[C@@H](C2)N(Cc2ccccn2)C3)n[nH]1	0.541%
